# Experimental data from different studies.
# Lines come from different studies, so protocols differ.
# Target: Casein kinase II subunit alpha' (CSNK2A2, Homo sapiens, UniProt P19784)
Structure (SMILES),observed,method,concentration,remaining binding [%]
FC(F)(F)Oc1cccc(-c2cnc3ccc(-c4ccncc4)nn23)c1,cell-free assay,competition with immobilised ligand,5 µM,23
C[C@H](c1ccc(F)cc1)N(Cc1cccc(C(=O)O)c1)C(=O)c1cnc2ccccc2c1,cell-free assay,competition with immobilised ligand,1 µM,86
CCN1CCN(Cc2ccc(C(=O)Nc3ccc(C)c(Oc4ccc5c(c4)CC(=O)N5)c3)cc2C(F)(F)F)CC1,binding,competition with immobilised ligand,1 µM,95
O=C(NCC1CCOCC1)c1n[nH]cc1NC(=O)c1c(F)cccc1F,binding,competition with immobilised ligand,1 µM,76
C[C@@H]1CCN(c2nccc(-c3cnn4ncccc34)n2)C1,binding,,1 µM,60
COc1cnc(Nc2cccc(S(N)(=O)=O)c2)nc1N1CCN(c2ccccc2)CC1,binding,competition with immobilised ligand,1 µM,90
c1cncc(-c2cccc(Nc3nccc(NC4CCCCC4)n3)c2)c1,binding,competition with immobilised ligand,10 µM,65
COc1cc(-c2cn(C3CCc4ccccc4N(CC(F)(F)F)C3=O)nn2)ccc1-n1ccc(C)n1 (stereo not shown),cell-free assay,competition with immobilised ligand,1 µM,84
O=C(c1ccc(Nc2ncc(Cl)c(-c3cc4ccccc4s3)n2)cc1)N1CCC(N2CCCC2)CC1,binding,competition with immobilised ligand,1 µM,0.1
Cc1cnn2ncc(-c3ccnc(N(C)C)n3)c2c1,binding,,1 µM,69
O=C(N1CCS(=O)(=O)CC1)N1C[C@H](c2ccc(OC(F)(F)F)cc2)C[C@H](c2nc(C3CC3)no2)C1,cell-free assay,competition with immobilised ligand,1 µM,100
O=C(c1ccc(Nc2nccc(-c3cc4ccccc4s3)n2)cc1)N1CCC(N2CCCC2)CC1,binding,competition with immobilised ligand,1 µM,1.8
N[C@@H]1CCN(c2nccc(-c3cnn4ncccc34)n2)C1,binding,,1 µM,100
Cc1cnc(Nc2ccc(C(=O)N3CCC(N4CCCC4)CC3)cc2)nc1-c1cc2ccccc2s1,binding,competition with immobilised ligand,1 µM,0
c1cnn2ncc(-c3ccnc(N4CCC45COC5)n3)c2c1,binding,,1 µM,24
Cc1cc(C)c(-n2ccn3nc(-c4cccnc4)cc23)cc1NC(=O)c1cc(C#N)cc(S(F)(F)(F)(F)F)c1,cell-free assay,competition with immobilised ligand,0.1 µM,82.4
CN(C)c1nccc(-c2cnc3ncccn23)n1,binding,,1 µM,24
Cn1cc(Cl)c2c(Oc3c(F)cc(Nc4cc(Cl)nc(N)n4)cc3F)ccnc21,cell-free assay,competition with immobilised ligand,0.1 µM,89
CN(CCCC(F)(F)F)c1nccc(-c2cnn3ncccc23)n1,binding,,1 µM,92
CC1=C(C#N)[C@@H](c2ccc3[nH]nc(C)c3c2)C(C#N)=C(c2ccc(Cl)cc2)N1,cell-free assay,competition with immobilised ligand,1 µM,100
CN(c1nccc(-c2cnn3ncccc23)n1)C1CC1,binding,,1 µM,100
COc1ncc2cc3ccccc3nc2c1C#N,cell-free assay,competition with immobilised ligand,5 µM,97
